Data: ChEMBL document CHEMBL4513216, “Probing the Open Global Health Chemical Diversity Library for Multistage-Active Starting Points for Next-Generation Antimalarials” (ACS Infect Dis, 2020)

Experiment: Toxicity liver stage against HepG2, at 10uM
Type: cell-based
Design: test concentration 10 uM, cell line HepG2-A16-CD81EGFP
Conditions: human, HepG2-A16-CD81EGFP cells; read-out: INHIBITION
How it was run: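 Uninfected HepG2-A16-CD81EGFP cells, 3 × 10^3 per well, 1536-well, plated on prespotted compound at 10 μM final, parasite-free screening media added to match infected plates; puromycin 10 μM positive, DMSO 0.5% negative; run in parallel with 48 h PbLuc assay at 37 °C, 5% CO2; viability by CellTiter-Glo luminescence, normalized to controls.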

Row | SMILES | cytotoxicity at 10 µM
1 | CN(Cc1cncnc1)[C@H]1CN(C(=O)c2ccc[nH]2)[C@@H]2CCCO[C@@H]21 | -107%
2 | CN1CCN(S(=O)(=O)c2ccccc2)Cc2cccnc21 | -104%
3 | CCOCC1CN(C(=O)c2cccc(C)n2)Cc2cnn(C)c21 (configuration not stated) | 2.98%
4 | Cc1ccc(CN[C@@H]2COC[C@H]2Cc2cc(C)no2)cc1 | -23.2%
5 | COCCN(C)C(C(=O)O)c1ccc(Cl)c(F)c1 (configuration not stated) | -2.46%
6 | CSCCC(NC(N)=O)C(=O)NCc1c(C)nn(-c2ccccc2)c1C (configuration not stated) | 8.15%
7 | CC(=O)c1ccc(N2CCCC(CO)(Cc3ccccc3C)C2)nc1 (configuration not stated) | 10.1%
8 | Cc1n[nH]c(C2CN(C(=O)c3cc4c(s3)CCCC4)CCO2)n1 (configuration not stated) | -14.9%
9 | CN(C)C(=O)CCC[S+]([O-])Cc1ccc(Cl)c(Cl)c1 (configuration not stated) | 12.4%
10 | CCn1cc(CN2CCCN(C3Cc4ccccc4C3)CC2)c(C)n1 | -10.9%
11 | CCc1nc(C)c(CC(=O)N2CCC3(CC2)OCCCC3OC)c(=O)[nH]1 (configuration not stated) | -0.506%
12 | CCN(Cc1cccnc1)CC1CCCO1 (configuration not stated) | -10.7%
13 | COc1ccc(Cc2nnc(SC)o2)cc1OC | -13.8%
14 | OCCCN1CCCC1c1nc(Cc2ccc(F)cc2)no1 (configuration not stated) | -4.58%
15 | Cc1ccc(CN2CCN(c3ncccc3C(N)=O)CC2CCO)cc1 (configuration not stated) | -13.3%
16 | O=C(CCc1nnc2ccccn2c1=O)NCc1cccnc1 | -1.74%
17 | Cc1cc(O)c(OCC(=O)Nc2nc3c(s2)CCCCC3)cn1 | 3.93%
18 | Cc1nc2[nH]cnc(NCCN3CCCC3)c-2n1 | -12%
19 | O=C(COC1CCCC1)NC(C(=O)Nc1cc[nH]n1)c1ccccc1 (configuration not stated) | -10.7%
20 | CCN1CCCC1CNCc1cc2cc3c(cc2[nH]c1=O)OCCO3 (configuration not stated) | 5.07%
21 | NC(=O)NC(=O)C(c1ccccc1)N1CCN(Cc2ccccc2)CC1 (configuration not stated) | -5.68%
22 | COCC(=O)N1CCCC1c1csc(Nc2cnccn2)n1 (configuration not stated) | -8.11%
23 | CCc1nnc(C2Cc3ccccc3CN2Cc2ncc(Cl)n2C)o1 (configuration not stated) | 12.5%

Row | SMILES | cytotoxicity at 10 µM
24 | CC(C)Nc1nc2c(cc1C(=O)NCC1CC1)CCNCC2 | -5.42%
25 | COCCN1CCCc2sc(C(=O)Nc3ccc(C)nc3)nc21 | 5.92%
26 | CCCn1ncnc1C(C)NC(=O)C1CCN(C(C)C)CC1 (configuration not stated) | -139%
27 | CCn1ccnc1CN1CCCN(C(=O)c2cccc(C#N)c2)CC1 | -12.2%
28 | C1CC(c2noc(C3CC3)n2)CN(CCOCC2CC2)C1 (configuration not stated) | -8.91%
29 | CNc1cncc(C2CCN(C(=O)c3cnco3)CC2)n1 | -5.68%
30 | CC/C(C)=C/CCN1CCN(C)C2(CCNC(=O)CC2)C1 (configuration not stated) | -48.2%
31 | Cc1nnc(N2CCOC(C)(C(=O)N(C)C)C2)c2ccccc12 (configuration not stated) | 10.4%
32 | COc1ccc(-n2cc(CNC(=O)c3cscn3)nn2)cc1 | -2.33%
33 | Cc1nccn1CCCNc1ccc(Cl)c(C#N)n1 | -7.62%
34 | Cc1nc(-c2ccsc2)ccc1C(=O)NCCN1CCOCC1 | -10.2%
35 | CCN(CC)C(=O)CNC(=O)N1CCC(c2ccccc2)C1 (configuration not stated) | 2.03%
36 | Nc1ccc(-c2cnc(C3CCCN3)cn2)cn1 (configuration not stated) | 2.19%
37 | O=S(=O)(N1CCC(n2cccc2)CC1)N1CCCC1c1ccco1 (configuration not stated) | 12.7%
38 | Fc1ccc(C2(NCc3ccccc3)CCOCC2)cc1 | -9.91%
39 | OCCOc1ccc(NCc2cc(F)cc3cccnc23)cn1 | -4.46%
40 | CN(CCc1ccccn1)CCc1nccs1 | 2.01%
41 | CCOc1ccc(-c2nc(C(=O)NCC3CCOC3)cs2)cc1 (configuration not stated) | -4.33%
42 | CCc1cc(C(=O)N2CCCC(c3cc(=O)nc4n3CCC4)C2)no1 (configuration not stated) | -2.6%
43 | COc1ccccc1C(=O)Nc1c(F)c(C(=O)NCCC(C)C)nn1C | -11.1%
44 | CNc1ncc(CN(C)Cc2cc3n(n2)CCNC3)cn1 | -5.71%
45 | Cn1cc(CNC2CC3(CCN(S(C)(=O)=O)CC3)c3ccccc32)cn1 (configuration not stated) | -110%
46 | Cc1ccc(CN(C)C(=O)CN2CC(n3cccn3)C2)o1 | -0.0582%

Row | SMILES | cytotoxicity at 10 µM
47 | COc1ccc(C(=O)N2C[C@@H](CN3CCOCC3)[C@@H](CO)C2)c(C)c1 | -13.8%
48 | CCCOC1CCCN(C(=O)Cn2cccc(C(F)(F)F)c2=O)C1 (configuration not stated) | -0.912%
49 | O=c1[nH]c(N2CCCCC2)nc2nccc(-c3ccc4c(c3)OCO4)c12 | 9.54%
50 | O=C(NCc1cccnc1-n1cccn1)C1CC(=O)N(CC2CC2)C1 (configuration not stated) | 2.77%
51 | COc1c(Br)cccc1CCNC(=O)c1ncoc1C | 3.39%
52 | CN(C)Cc1cccc(-c2cccnc2C(=O)NCc2ccco2)c1 | 4.16%
53 | Cc1cnn(C(C)C2CC2)c1NC(=O)c1ccco1 (configuration not stated) | -1.19%
54 | CC(C)NS(=O)(=O)c1cc(C(=O)O)cc(-c2ccc3c(c2)OCO3)c1 | 0.873%
55 | Fc1ccc(CN2CCC3(CC2)CC(c2cccnc2)CO3)cc1 (configuration not stated) | -4.85%
56 | CC(C)CC(CCO)CNC(=O)N1CCOC2(CCCC2)C1 (configuration not stated) | 6.37%
57 | O=C(CCCNC(=O)NCC1CCCO1)Nc1ccc(Cl)cc1 (configuration not stated) | -4.52%
58 | C[C@@H]1CN(C2CCN(Cc3cnc(-c4cccs4)nc3)CC2)C[C@H](C)O1 | -13.7%
59 | Cc1c(CS(C)(=O)=O)cccc1NC(=O)CC1CCCC1 | -6.72%
60 | Oc1cccc(CN2CCN(c3nccc(CCC(F)(F)F)n3)CC2)c1 | -18.7%
61 | O=C(Nc1cccnc1)[C@H]1C[C@@H]2CCN(c3nncs3)C[C@H]2O1 | -13.3%
62 | Cc1nc(NC2CCCC2)cc(C2CCN2C(=O)c2ccccn2)n1 (configuration not stated) | -4.39%
63 | O=C1C[C@H]2[C@@H](CCN2C(=O)c2ccccc2)N1CCN1CCOCC1 | -3.33%
64 | O=C(c1cccc(-c2ccc(F)cc2)c1)N1CCC2(CC1)[C@H](O)C[C@@H]2O | 2.37%
65 | CCn1ccnc1CNC1CC(=O)N(CCc2cccc(Cl)c2)C1 (configuration not stated) | -127%
66 | COCc1nn(CC2CC2)c2c1CN(Cc1cncn1C)CC2 | 3.94%
67 | CN1CC(=O)N(c2cccc(F)c2)CC12CCN(CCO)C2 (configuration not stated) | -82.1%
68 | O=C(CN1CCCC1Cn1cncn1)Nc1cccnc1 (configuration not stated) | -14.6%
69 | Cc1ccc(C2CCCN2CC(=O)N(CCC#N)c2ccccc2)cc1 (configuration not stated) | -6.89%

Row | SMILES | cytotoxicity at 10 µM
70 | CCc1cnc(C)nc1NCCN1CCC(O)CC1 | 1.78%
71 | CCC(NS(C)(=O)=O)c1ccccc1C (configuration not stated) | -43.2%
72 | CN(Cc1nnc(C2CC2)n1C)C1CCN(Cc2ccon2)C1 (configuration not stated) | -9.04%
73 | CCOc1ncccc1C(=O)N1CCCC1c1c(C)nn(C)c1OC (configuration not stated) | -13%
74 | NC(=O)COc1cccc(Cn2cccn2)c1 | -1.13%
75 | CCN(Cc1nccn1C)C(=O)c1ccc(NCc2ccccc2)nc1 | -14.3%
76 | NCCC(=O)N1CCC2(CC1)CN(C(=O)Cc1ccc(Cl)cc1)CCO2 | 2.24%
77 | CSc1nc(N)c2c(n1)N=C1COC(=O)C1C2c1cccc(Cl)c1 (configuration not stated) | 37.5%
78 | Cc1ccc(CS(=O)(=O)N2CC[C@H]3[C@H]2CCN3C)cc1 | -11.6%
79 | Cc1cccc(NCC(=O)NC2(C#N)CCCC2)c1C(=O)N1CCCC1 | -0.69%
80 | CN1CCN(Cc2cnc3n2CCN(C(=O)c2ccnnc2)C3)CC1 | -81.1%
81 | Cc1ccc2occ(CN3CCN(c4ncccn4)CC3)c(=O)c2c1 | -2.46%
82 | CCc1nc(C)cn1C(=O)Nc1ccccc1 | 2.52%
83 | CCN(CC)CCNC(=O)c1cnc(-c2ccccc2)nc1 | 12.4%
84 | CC(C)CCN1CC2(CCCN(C(=O)CNC(=O)N(C)C)C2)CCC1=O (configuration not stated) | 9.94%
85 | Fc1ccc(-c2nnc(CN3CCCC3Cn3cncn3)o2)cc1 (configuration not stated) | -10.5%
86 | FC1(F)CCN(Cc2cccnc2)CC12CCN(c1cnccn1)C2 (configuration not stated) | 2.6%
87 | Cc1cccnc1NC(=O)NC(C)Cn1cccn1 (configuration not stated) | -6.8%
88 | CC1CCCN(c2ccc(C(N)=O)cc2NC(=O)CC2=CCNCC2)C1 (configuration not stated) | -46.3%
89 | COc1ncccc1CNC1CCc2c(ccc(=O)n2C)C1 (configuration not stated) | -103%
90 | COCCNC(=O)c1ccc(NCc2csc(C)n2)cc1Cl | 6.81%
91 | CC(C)C(NC(=O)c1cnc(N2CCOCC2)nc1)c1cccs1 (configuration not stated) | 9.71%
92 | CCc1cnc(NC(=O)NC2CCN(C3CCCC3)CC2)s1 | -7.27%

Row | SMILES | cytotoxicity at 10 µM
93 | COc1cccc(C(O)CN2CCN(C(=O)c3ccsc3)CC2)c1 (configuration not stated) | -48.1%
94 | Cc1noc(C)c1CN(C)c1ncnc2onc(C)c12 | -20.7%
95 | Cc1oncc1C(=O)N1CC[C@H]2[C@@H]1CCC(=O)N2c1cccnc1 | -76.3%
96 | O=C1CC(c2cccnc2)c2c(c(C(=O)O)cn2-c2ccccc2)N1 (configuration not stated) | 9.92%
97 | Cc1ccc2c(c1)C1(CCNCC1)CN2C(=O)CN(C)C | 0.513%
98 | Cc1cccc(NC2CCN(C(=O)Nc3cc(F)ccc3F)CC2)n1 | -10.7%
99 | CCN(C)c1ncnc2c1CCN(C(=O)c1cnccn1)CC2 | -1.86%
100 | CC(c1ccc(Cl)cc1)N1CCN(CCS(C)(=O)=O)CC1 (configuration not stated) | -20.3%
101 | CC(Sc1nnnn1C1CCOCC1)C(F)(F)F (configuration not stated) | 11.5%
102 | COc1ccc(Cl)cc1Nc1nc(N)c(C(C)=O)s1 | 2.52%
103 | CCN(C)C(=O)[C@H]1C[C@@](CC(C)C)(C(=O)OC)N(C)[C@H]1c1cccnc1 | 0.779%
104 | c1cnc(N2Cc3nccn3CC(COc3cccnc3)C2)nc1 (configuration not stated) | 10.7%
105 | CC(Cc1ccco1)NC(=O)CSc1nnc[nH]1 (configuration not stated) | 13%
106 | CC(NC(=O)c1cccs1)C(=O)Nc1cccnc1N1CCCCC1 (configuration not stated) | -8.94%
107 | CC(=O)N1CC(=O)N(c2ccccc2)CC12CCN(Cc1ccoc1)C2 (configuration not stated) | -1.51%
108 | COc1cc(C2CC(=O)Nc3c2c(=O)[nH]n3C2CCCCC2)ccc1O (configuration not stated) | -0.607%
109 | CCCNC(=O)CSc1nnc2[nH]c(=O)cc(CC)n12 | -17.3%
110 | O=C(c1ccsc1)N1CCc2c(CN3CCCC3)n[nH]c2C1 | 5.04%
111 | CCc1ccc(CN(C/C=C/c2ccccc2)CCOC)nc1 | 10.2%
112 | Cc1ccc(-c2nc(CCNCc3ccncc3)co2)cc1 | -4.96%
